An excerpt weighted towards active compounds, which were near 3% of everything screened.
aDG glyco act: alpha-DG glycosylation activation | 0.22% of 360,000 active | Pro5-aDG cells, alpha-DG glycosylation AlphaScreen (IIH6); 0% Pro5, 100% B10-LARGE cell signal | activation, % at 10 µM;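 active = activation of at least 8% versus controls, or a plate z-score of at least 8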;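 note: Pro5 are CHO cells carrying HIG-tagged alpha-DG that lacks glycosylation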
NR3A LBD binder: modulators (binders) of human NR3A ligand-binding domain; NR3A LBD differential scanning fluorimetry, Tm shift; 0% = protein alone, 100% = glycine-bound protein; Tm shift relative to glycine control, % at 25 µM; 2.5% of 340,000 active; AID 1259313;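 active = melting temperature shift of at least 10% of the positive control shift, at one fixed dose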
Hep lipid drop: modulators of hepatic lipid droplet formation; inhibition, % at 6.5 µM; AML12 mouse hepatocytes, oleate lipid droplets, BODIPY imaging; 0.4% of 240,000 active;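 active = lipid droplet intensity inhibited by at least 50%, with more than 500 cells counted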
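material = mouse AML12 hepatocyte cell line, fixed after treatment | also added = 100 µM oleic acid challenge | doses = compound at 6.5 µM only | schedule = overnight exposure | technique = Image-based BODIPY and DAPI two-channel analysis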
NPR1 activator: GC-A (human) enzyme activation | HEK293 GC-A cells, cGMP TR-FRET, EC30 ANP; 0% at EC30 ANP, 100% saturating ANP | activation, % at 10 µM | 0.14% of 370,000 active; in the data active = activation above about 40%
NPR2 activator: GC-B (human) receptor activation | activation, % at 10 µM | P20594 | HEK293-GC-B cells, CNP EC30, cGMP TR-FRET; 0% at EC30 CNP, 100% saturating CNP | 0.11% of 370,000 active;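 active = activation at 10 µM reaching about 35% in either raw or pattern-adjusted values, limit read from the data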
JMJD2C inh: human JMJD2C demethylase inhibition | inhibition, % at 2.35 µM | 0.069% of 330,000 active | Q9H3R0 | GST-JMJD2C(1-420) H3K9me3 demethylation, DELFIA europium;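 active = more than half of a compound's replicate wells show inhibition beyond 50%, single wells judged on their own value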;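 note: signal counts dimethyl H3K9 product captured on neutravidin plate; 0% = median of DMSO wells and 100% = 0.3 times that DMSO median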
An asterisk follows results filed as active; · = no result given.

SMILES	aDG glyco act	NR3A LBD binder	Hep lipid drop	NPR1 activator	NPR2 activator	JMJD2C inh
NC(=O)c1ncn([C@@H]2O[C@H](C(=O)Nc3ccc(Oc4ccccc4)nc3)[C@@H](O)[C@H]2O)n1	·	·	·	-1	2	·
CCOC(=O)c1c(-c2cccs2)csc1NC(=O)CN1CCOCC1	0	23*	-3	0	7	26
O=C(Nc1ccccc1)Nc1nnc(/C=C/c2ccccc2Cl)s1	0	37*	6	4	2	-16
CCc1cc(-c2[nH]ncc2-c2ccc([N+](=O)[O-])cc2)c(O)cc1OC	0	29*	-31	·	·	0
COc1ccc(NC(=O)c2cc3ccccc3[nH]2)cc1	0	24*	-8	3	-3	-10
CCOC(=O)c1ccc(/C=C2/C=C(c3ccccc3)N(c3ccc(Cl)c(C(=O)O)c3)C2=O)cc1	0	21*	·	-11	-5	11
CCCCS(=O)(=O)N1CCCc2nc(-c3ccc(Br)cc3)ccc21	·	·	·	7	3	·
COc1ccccc1NS(=O)(=O)c1cccc(C(=O)N/N=C/c2c(C)nn(-c3ccccc3)c2N2CCCC2)c1	1	-9	-22	3	1	13
CC1(C)CC(=O)C=C(Nc2ccccc2NC(=O)c2cccc(F)c2F)C1	·	·	·	-2	3	·
CN(C)C=NC(=O)c1ccc([N+](=O)[O-])c(CS(=O)(=O)c2ccc(Cl)cc2)c1	0	13*	·	0	4	-2
COc1ccc(-c2nn(-c3ccccc3)cc2/C=N/n2cnnc2)cc1OC	1	0	17	2	1	-40
CS(=O)(=O)NCCNc1ccc(C(F)(F)F)cc1[N+](=O)[O-]	0	-1	-2	1	6	0
CN1CCN(NC(=O)COc2cccc(C(F)(F)F)c2)CC1	0	13*	7	2	6	-3
CCN1CCCCC(NC(=O)c2ccc(C)cc2)C1=O (stereo not drawn)	·	·	·	-2	0	·
C(=N\Nc1nc2ccccc2[nH]1)/c1c[nH]c2ccccc12	1	15*	15	-10	-4	-5
CC(=O)Nc1cccc(NC(=O)c2cc(-c3cccnc3)nc3ccc(Br)cc23)c1	2	3	·	34	12	14
COc1ccc(C(c2nnnn2C2CCCC2)N2CCC(C(N)=O)CC2)c(OC)c1 (stereo not drawn)	-1	14*	·	-3	-5	11
O=C(Nc1ccc2c(c1)CCC2)c1cc(S(=O)(=O)Nc2ccc(F)cc2)c(Cl)cc1Cl	0	31*	2	0	0	4
Cc1[nH]c2ccccc2c1C1=NNC(=Nc2ccc(F)cc2)SC1	0	12*	1	-4	3	8
CC(C)c1ccc(-c2cc(C(=O)N3N=C(C(F)F)CC3(O)C(F)F)c3ccccc3n2)cc1 (stereo not drawn)	1	35*	-10	1	0	-9
COC(=O)[C@]12C[C@H](CC(=O)N3CCN(C(=O)c4ccco4)CC3)C(=O)N(Cc3cccc4ccccc34)C1=C[C@H](C(C)C)O[C@@H]2C1CC1	·	·	·	-8	6	·
CCN(C(=O)COC(=O)c1ccccc1Cc1ccccc1)c1c(N)n(Cc2ccccc2)c(=O)[nH]c1=O	0	0	·	-10	-3	·
CCOc1ccc(/C=N/NC(=O)c2[nH]ncc2Br)c(O)c1	1	27*	-26	-2	-3	11
COC(=O)[C@]12C[C@H](CC(=O)N3CCCC3)C(=O)N(Cc3cccc4ccccc34)C1=C[C@H](C1CCCC1)O[C@@H]2C	·	·	·	-11	-8	·
CC(C)N1CC(C(=O)Nc2ccc(Br)c(Cl)c2)CC1=O (stereo not drawn)	0	1	-3	4	0	69*
SMILES	aDG glyco act	NR3A LBD binder	Hep lipid drop	NPR1 activator	NPR2 activator	JMJD2C inh
Nc1nc(=S)[nH]c2c1C1(CCCCC1)Cc1ccccc1-2	0	13*	-17	-2	-4	3
N#Cc1ccc(-c2csc(NC(=O)/C=C/c3cccs3)n2)cc1	0	2	3	12	0	5
Cc1ccc(-c2csc(NC(=O)c3cccc(S(=O)(=O)N4CCN(C)CC4)c3)n2)cc1	2	-3	·	5	6	5
O=C(Nc1cccc(S(=O)(=O)Nc2ccc(Cl)cc2)c1)c1ccc(Cl)nc1	5	21*	-6	-23	-17	13
Cc1cc(C)cc(NC(=O)Nc2ccc3c(c2)CCC3)c1	2	12*	0	-2	5	6
CCOC(=O)CN1C(=O)Nc2ccc(Br)cc2C1c1ccccc1 (stereo not drawn)	0	-1	·	-33	-16	-37
CC1CC(C)C(=NNC(N)=O)C(C(O)CC2CCC(=O)NC2=O)C1 (stereo not drawn)	0	-9	·	0	0	·
O=C(CSCc1ccc(F)cc1)Nc1ccc(N2CCOCC2)cc1N1CCOCC1	0	0	·	2	-3	1
NC(=O)c1cccc(-c2coc3c(C(=O)NC4CCCCC4)cccc23)c1	4	·	·	30	35*	·
COc1cc(NC(=O)Nc2ccc3c(c2)OCO3)cc(OC)c1OC	0	26*	-1	0	6	-2
COc1ccc(S(=O)(=O)N2CCC(C(=O)NCCc3ccc(OC)c(OC)c3)CC2)cc1	0	·	·	-5	2	·
O=C(CN1CCCCC1)Nc1c2c(nc3ccccc13)N(c1ccccc1)CC2	0	1	-5	6	1	7
CC(C)CCN(C(=O)CCSc1ccc(F)cc1)c1c(N)n(Cc2ccccc2)c(=O)[nH]c1=O	0	-2	·	-1	8	0
Cc1cc(S(=O)(=O)NCc2ccccc2)ccc1OCC(=O)Nc1cccc([N+](=O)[O-])c1	0	11*	3	-4	-5	-19
COc1ccc(CCNC(=O)CSc2nn(-c3ccccc3)c(=S)s2)cc1OC	0	19*	-42	-5	-4	5
CC(C)C[C@@H](CN)NC(=O)c1nc[nH]c1C(=O)N[C@@H](C)C(=O)CNC[C@H](C)NC(=O)c1nc[nH]c1C(=O)N[C@@H](C)C(=O)O	0	2	·	4	1	·
C/C(=N\NC(=O)Cc1c[nH]c2ccccc12)c1ccc2ccccc2c1	0	15*	1	-5	-13	-21
O=C1c2ccccc2CCC12N=NCC2c1ccc(Br)cc1 (stereo not drawn)	0	11*	-22	2	-1	1

Screening data from PubChem.
